This sample holds only a part of the variants without activity.
B1: tRNA (parent)
chain: GUUCCGUUGGCGUAAUGGUAACGCGUCUCCCUCCUAAGGAGAAGACUGCGGGUUCGAGUCCCGUACGGAACG

Variants of: B1
Test: yeast fitness relative to wild type (ratio to wild type); higher = fitter; tRNA-Arg(CCU), competitive growth, 37 C, YPD
Summary of the method: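 Gene amplicons from the start population and from each of six end populations were read by 100-nucleotide paired-end sequencing. Those end populations came from pooled Saccharomyces cerevisiae strains carrying tRNA-Arg(CCU) gene variants at the native locus, competed in YPD at 37°C for 24 hours. Fitness relative to wild type was worked out from changes in genotype frequencies. Genotypes needed ≥ 100 starting reads, and estimates < 0.5 were set to 0.5.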

| Variant | yeast fitness |
| --- | --- |
| GUUUCGUUGCCGUAGUGGUUGCGCGUCUCCCUUCUAAGGAGAAGACCGCGGGUUCGCGUCCCGUACGGAACG [C4U G10C A15G A20U A21G C33U U47C A57C] | ≤ 0.5 |
| GUUUCAUUGGCGUAAUGGUAACGCGUCUCCCUCCUAAGGAGAAGACUGCGGGUUCGAGUCCGGUACGGAACG [C4U G6A C62G] | 0.54 |
| GUUUCGUUGACGUAAUGGUAACGCGUCUCCCUCGUAAGGGGAAGACUGCGGGUUCGAGUCCCGCACGGAACG [C4U G10A C34G A40G U64C] | ≤ 0.5 |
| GUUUCGUUGGCGUAAUGGUAACGCGUCUCCCUCCUAAGGAGAAGACUGCGGGUUCGAGUCCCGUAGGGAACG [C4U C66G] | 0.75 |
| GUUUCGUUGGCGUAAUGGUAACGCGUCUCCCUCCUAAGGAGAAGACUGCGGGUUCGAGUCCCGUAUGGACCG [C4U C66U A70C] | 0.83 |
| GUUUCGUUGACGUAAUGGUAACGCGUCUCCCUCCUAAGGAGAAGACUGCGGGUUCGAGUCCCGUAUGGAACG [C4U G10A C66U] | 0.663 |
| GUUUCGUUCGCGUAAUGGUAACGCGUCUCCCUCCUAAGGAGAAGGCUGCGGGUUCGAGUCACGUACGGAACG [C4U G9C A45G C61A] | ≤ 0.5 |
| GUUUCGUUAGUGUAAUGGUAACGCGUCUCCCUCAUAAGGAGAAGACUGCGGGUUCGAGUCCCGUACGGAACG [C4U G9A C11U C34A] | ≤ 0.5 |
| GUUUCGUUGACGUAAUGGUAACGUGUCUCCCUCCUAAGGAGAAGAGUGCGGGUUCGAAUCCCGUACGGAACG [C4U G10A C24U C46G G58A] | ≤ 0.5 |
| GUUUCGUUAGCGUAAUGGUAACGGGUCUCCCUCCUACGGAAAAGACUGCGGGUUCGUGUCCCGUACGGAACG [C4U G9A C24G A37C G41A A57U] | ≤ 0.5 |
| GUUUCGUUGACGUAAUGGUAACGUGUCUCCCUCCUAAGGAGAAGACUGCGGGUUCGAGUCCCGUACAGAACG [C4U G10A C24U G67A] | 0.751 |
| GUUUCGUUAGCGUAUUGGUCACGCGUAUCCCUCCUAAGGAGAAGACUGCGGGUUCGAGUCCCGUUCGGAACG [C4U G9A A15U A20C C27A A65U] | 0.768 |
| GUUUCCUUGGCGUAAUGGUAACGCGUCUCGCUCCUAAGGAGAAGACUGCGGGUUCGAGUUCCGUACGGAACG [C4U G6C C30G C60U] | 0.546 |
| GUUUCGUUAGCGUAAUGGUAAGGUGUCUCCCUCCUAAGGAGUAGACUGCGGGUUCGAGUCCCGAACAGAACG [C4U G9A C22G C24U A42U U64A G67A] | 0.572 |
| GUUUCGUUCGCGUAAUGGUAACGUGUCUCGCUCCUAAGGAGAAGACUGCGAGUUCGAGUUCCGUACAGAACG [C4U G9C C24U C30G G51A C60U G67A] | ≤ 0.5 |
| GUUUCGUUAGCGUAAUGGUAACGCGUCUUCCUCCUAAGGAGAAGACUGCGGGUUCGAGUCCCGUACGGAACG [C4U G9A C29U] | 0.567 |
| GUUUCCUUGGCGUUAUGGUAACGGGUCUCCCUCCUAAGGAGAAGACUGCGGGUUCGAGUCCCGUAUGGAACG [C4U G6C A14U C24G C66U] | ≤ 0.5 |
| GUUUCGUUCGCGUAAUGGUAACGCGUCUCCCUGCUAAGGAGAAGACUGAGGGUUCGAGUCCCGUACGGAGCG [C4U G9C C33G C49A A70G] | ≤ 0.5 |
| GUUUCGUUAGCGUAAUGGUAACGCGUCUCCCUGCUAAGGAGAAGACUGCGGGUUCGAGUCCCGUACGGAACG [C4U G9A C33G] | 0.639 |

| Variant | yeast fitness |
| --- | --- |
| GUUUCGUUGACGUAAUGGUAACGCGUCUCUCUCCUAAGGAGAAGACUGGGGGUUCGAGUCCCGUACGAAACG [C4U G10A C30U C49G G68A] | 0.585 |
| GUUUCGUUAGCGUAAUGGUAACGCGUCUCCCUCCUAAGGAGAAGACUGCGGGUUCGAGUCCCGUACGAAACG [C4U G9A G68A] | 0.968 |
| GUUUCGUUGACGUAAUGGUAACGUGUCUCCCUCCUAAGGAGAAGACUGCGGGUUCGAGUCCCGUACGGCACG [C4U G10A C24U A69C] | 0.769 |
| GUUUCGUUGACGUAAUGGUAACGUGUCUCCCUCCUAAGGAGAAGACUGCGGGUUCGAGUCCCGUACGGUACG [C4U G10A C24U A69U] | 0.838 |
| GUUUCGUUCGCGUAAUGGUAACGCGUCUCCCUCCUAAGGAGAAGACUGCGGGUUCGAGUCACGUACGGCACG [C4U G9C C61A A69C] | ≤ 0.5 |
| GUUUCGUUAGCGUAAUGGUAACGCGUCUCCCUCCUAAGGAGAAGACUGCGGGUUCGGGUCCCGUACGGAACG [C4U G9A A57G] | 0.61 |
| GUUUCGUUGGCGUAAUGGUAACGCGUCUCCCUCCUAAGGAGAAGACUGCGGGUUCGAGUCCCGUAGGGAUCG [C4U C66G A70U] | 0.608 |
| GUUUCGUUGACGUAAUGGUAAUGCGUCUCCCUCCUAAGGAGAAGACUGCGGGUUCGAGUCCCGUACGGAACG [C4U G10A C22U] | ≤ 0.5 |
| GUUUCGUUGACGUAAUGGUAACCCGUCUCCCUCCUAAGGAGAAGACUGAGGGUUCGAGUCCCGUACGCAACG [C4U G10A G23C C49A G68C] | ≤ 0.5 |
| GUUUCGUUGGCGUAAUGGUAACGCGUCUCCCUCCUAAGGAGAAGACUGCGGGUUCGAGUCCAGUACGGAACG [C4U C62A] | 0.85 |
| GUUUCGUUGGCGUAAUGGUAACGCGUCUCCCUCCUAAGGAGAAGACUGCGGGUUCGAGUCCGGUACGGAACG [C4U C62G] | 0.808 |
| GUUUCGUUGGCGUAAUGGUAACGCGUCUCCCUCCUAAGGAGAAGACUGCGGGUUCGAGUCCUGUACGGAACG [C4U C62U] | 0.992 |
| GUUUCGUUGACAUAAUGGUAACGCGUCUCCCUCCUAAGGAGAAGACUGCGGGUUCGAGUCCCGUACGGAACG [C4U G10A G12A] | 0.653 |
| GUUUCGUUGGCGUAAUGGUAACGCGUCUCCCUCCUAAGGAGAAGACUGCGGGUUCGAGUCACGUACGGAACG [C4U C61A] | 0.667 |
| GUUUCGUUGGCGUAAUGGUAACGCGUCUCCCUCCUAAGGAGAAGACUGCGGGUUCGAGUCGCGUACGGAACG [C4U C61G] | 0.63 |
| GUUUCGUUAGCGUAAUGGUAACGCGUCUCCCUCCUAAGGUGAAGACUGCGGGUUCGAGUCCCGUACGGAACG [C4U G9A A40U] | 1.05 |
| GUUUCGUUAGCGUAAUGGUAACGCGUCUCCCUGCUAAGGAGAAGACUGCGGGUUCGAGUCCCGUACAGAACG [C4U G9A C33G G67A] | ≤ 0.5 |
| GUUUCGUUCGCGUAAUGAUAACGCGUCUGCUCCCUAAGGAGAAGACUGCCGGUUCGAGUCCCGUACGGAACG [C4U G9C G18A C29G C31U U32C G50C] | ≤ 0.5 |
| GUUUCGUUGACGUAAUGGUAACGUGUCUCCCUCCUAAGGAGAAGACUGCGGGUUCGAGUCACGUACGGAACG [C4U G10A C24U C61A] | 0.623 |

Reference: the RNAGym collection of RNA variant scans (doi:10.1126/science.aae0568)
